Columns and labels:
[1] = molecular target: T1, Leukotriene B4 receptor 1 (Homo sapiens, UniProt Q15722); test: Inhibition of binding of [3H]LTB4 to receptor […]
Procedure, shortened: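 Intact human neutrophils isolated from heparinized blood of normal volunteers (Ficoll-Hypaque, dextran sedimentation, hypotonic lysis) were suspended at 2 × 10⁷ cells/mL in Ca/Mg-free HBSS with 0.1% ovalbumin. Tubes held 0.1 nM final [³H]LTB₄ and compound in DMSO (1.9% final), ran 10 min at 4 °C, then were harvested for scintillation counting. Triplicate tubes; nonspecific binding set with 10 000-fold unlabeled LTB₄.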

[2] = molecular target: T1, Leukotriene B4 receptor 1; test: Inhibition of specific binding of LTB4 ( 0.1 nM) to receptors on intact human neutrophils
Procedure, shortened: (§1)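 Intact human neutrophils from heparinized venous blood of normal volunteers, isolated by Ficoll-Hypaque centrifugation, dextran 70 sedimentation and hypotonic lysis (≥90% neutrophils, ≥90% viable). Cells at 2 × 10⁷/mL in Ca/Mg-free Hanks' with 0.1% ovalbumin, [³H]LTB₄ final 0.1 nM, compound in DMSO (final 1.9%). Incubation 10 min at 4 °C, harvest, scintillation counting. Nonspecific binding from 10 000-fold excess unlabeled LTB₄. Triplicate tubes.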

[3] = molecular target: T1, Leukotriene B4 receptor 1; test: Relative potency against LTB4 receptor was determined
[4] = molecular target: T1, Leukotriene B4 receptor 1; test: Inhibition constant against binding of [3H]LTB4 to human neutrophils; procedure, shortened: as §1
Homo sapiens [5] = species on record: Homo sapiens; test: Inhibition of luminol-dependent chemiluminescence induced by stimulating the neutrophil cells with FMLP (N-formyl-L-methionyl-L-leucyl-l-phenylalanine); format: functional, cell-based
Procedure, shortened: (§2)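 Luminol-dependent chemiluminescence of human neutrophils (1 × 10⁷/mL) in Ca/Mg-free Dulbecco's PBS, pH 7.4, with cytochalasin B, stirred at 900 rpm and 37 °C in an aggregometer. Antagonist was added at 2 min, then Ca²⁺/Mg²⁺. After 1 min, luminol and agonist (LTB₄ or FMLP, 30 nM) were added and the maximum response recorded. Cells from five individuals.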

Homo sapiens [6] = species on record: Homo sapiens; test: Inhibition of luminol-dependent chemiluminescence induced by stimulating the neutrophil cells with LTB4.; format: functional, cell-based; procedure, shortened: as §2
Homo sapiens [7] = species on record: Homo sapiens; test: LTB4-induced chemotaxis of the human neutrophils; format: functional
Homo sapiens [8] = species on record: Homo sapiens; test: The activity of suppression of the FMLP-mediated response; format: functional; procedure, shortened: as §2
Homo sapiens [9] = species on record: Homo sapiens; test: Inhibition of LTB-4 induced chemotaxis of human neutrophils; format: functional
Homo sapiens [10] = species on record: Homo sapiens; test: The antagonist activity measured as blockade of the FMLP reaction in neutrophils; format: functional; procedure, shortened: as §2

T1 sequence (Q15722 whole entry): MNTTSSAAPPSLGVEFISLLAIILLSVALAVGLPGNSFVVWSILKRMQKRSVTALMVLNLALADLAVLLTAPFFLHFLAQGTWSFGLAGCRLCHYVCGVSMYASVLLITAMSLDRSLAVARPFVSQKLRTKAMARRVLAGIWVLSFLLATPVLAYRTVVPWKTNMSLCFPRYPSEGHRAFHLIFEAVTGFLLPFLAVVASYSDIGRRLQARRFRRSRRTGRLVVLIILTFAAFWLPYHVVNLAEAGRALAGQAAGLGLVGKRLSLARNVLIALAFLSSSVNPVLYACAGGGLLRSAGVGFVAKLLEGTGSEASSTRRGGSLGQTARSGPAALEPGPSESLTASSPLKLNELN

Row | SMILES | IC50 [2] | Relative potency [3] | also measured
1 | COc1ccc(/C=C/CCCCOc2ccc(C(=O)c3cccc(C(=O)O)c3)cc2CCC(=O)O)cc1 | – | – | IC50 [1]: 1.9 nM
2 | CCCCCCCCCCOc1cc2oc3ccc(C(=O)O)cc3c(=O)c2cc1CCC(=O)O | 832 nM | 2.5 | –
3 | COc1ccc(/C=C/CCCCOc2ccc3c(=O)c4cc(C(=O)O)ccc4oc3c2CCC(=O)O)cc1 | 6.2 nM | 338 | Ki [4]: 5.9 nM; IC50 (Homo sapiens [5]): 1600 nM; IC50 (Homo sapiens [6]): 55 nM; IC50 (Homo sapiens [7]): 899 nM; IC50 (Homo sapiens [8]): 2170 nM
4 | CCCCCCCCCCOc1ccc2c(=O)c3cc(C(=O)O)ccc3oc2c1CCC(=O)O | 43 nM | 49 | IC50 (Homo sapiens [9]): 7900 nM; IC50 (Homo sapiens [5]): 734 nM; IC50 (Homo sapiens [6]): 342 nM; IC50 (Homo sapiens [10]): 1210 nM
5 | CCCCCCCCCCOc1cc2oc3c(C(=O)O)cccc3c(=O)c2cc1CCC(=O)O | 1770 nM | 1.2 | –
6 | CCCCCCCCCCOc1ccc2c(=O)c3cccc(C(=O)O)c3oc2c1CCC(=O)O | 2100 nM | 1 | –
7 | CCCCCCCCCCOc1ccc(C(=O)c2cccc(C(=O)O)c2)cc1CCC(=O)O | 210 nM | 10 | –

— ChEMBL document CHEMBL1126712, “Design, synthesis, and pharmacological evaluation of potent xanthone dicarboxylic acid leukotriene B4 receptor antagonists” (J Med Chem, 1993)
